Experimental data published in PMC6420784 (Clinical lung cancer, 2018).
“And” between values parts separate entries of the source, which are not always exact repeats. Equal entries are not always repeated. Marks after values point to notes of the source that are not given here.

Assays:
[1] = system: patients with KRAS-mutated metastatic NSCLC; test: Phase Ib safety: adverse events, dose-limiting toxicities, MTD; format: in vivo, human; settings: for patients with AEs leading to dose interruptions or dose modifications: all dose levels, of the named drug
How it was run: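 Two 3 + 3 escalations. First, JAK/TBK1 inhibitor 100–200 mg q.d. or b.i.d. with MEK1/2 inhibitor 1.0 mg q.d. (level −1: 100 mg with 0.5 mg). Then MEK inhibitor 1.5 and 2.0 mg q.d. at the other drug's MTD. DLTs scored over the first 28-day cycle. MTD was the level below that with ≥2 DLTs. AEs recorded from first dose to 30 days post-dose, coded by MedDRA 19.1 and graded by CTCAE 4.03.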

[2] = system: previously treated KRAS-mutated advanced NSCLC; settings: single-agent trametinib 2.0 mg q.d., 10 of 86 patients; cited from earlier work
[3] = system: KRAS-mutated metastatic NSCLC; test: Phase Ib efficacy: tumor response per RECIST, PFS, OS; format: in vivo, human; settings: all 21 patients, n = 10
How it was run: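 Open-label, nonrandomized phase Ib in platinum-treated, refractory KRAS-mutated metastatic NSCLC (ECOG 0–1, measurable disease). Patients dosed until progression, unacceptable toxicity, consent withdrawal or refusal. CT at baseline and every 8 weeks, scored by RECIST 1.1. DCR at week 8 (CR+PR+SD) and ORR (CR+PR) given per dose level with Clopper–Pearson 90% CIs. PFS and OS by Kaplan–Meier. All enrolled patients analysed.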

[4] = Plasma pharmacokinetics of momelotinib and M-21; format: in vivo, human; settings: for Cmax and AUCtau with b.i.d. dosing: across 100 mg and 150 mg dose levels (dose levels 2B, 3, and I); for dose proportionality of Cmax and AUCtau: day 15 of cycle 1, between dose level 1 (100 mg q.d.) and dose level 2A (200 mg q.d.); for Cmax / Tmax / half-life: human, oral; for Cmax: mean (%CV); for Cmax / Tmax / half-life / AUCtau, mean (%CV): momelotinib in plasma; for Tmax: median (Q1, Q3); for half-life: t1/2, median (Q1, Q3)
myelofibrosis patients = settings: once daily (q.d.), previously established; cited from earlier work
[5] = plasma, day 15 of cycle 1, M1: momelotinib 100 mg q.d. with trametinib 1.0 mg q.d.
[6] = plasma, day 15 of cycle 1, M2A: momelotinib 200 mg q.d. with trametinib 1.0 mg q.d.
[7] = plasma, day 15 of cycle 1, M2B: momelotinib 100 mg b.i.d. with trametinib 1.0 mg q.d.
[8] = plasma, day 15 of cycle 1, M3: momelotinib 150 mg b.i.d. with trametinib 1.0 mg q.d.
[9] = plasma, day 15 of cycle 1, TI: momelotinib 150 mg b.i.d. with trametinib 1.5 mg q.d.

CC(=O)Nc1cccc(-n2c(=O)n(C3CC3)c(=O)c3c(Nc4ccc(I)cc4F)n(C)c(=O)c(C)c32)c1 [trametinib]
patients with AEs leading to dose interruptions or dose modifications [1]: 52.4% | maximum tolerated dose (MTD) of trametinib ([1]; q.d., in combination with momelotinib 150 mg b.i.d. (dose level M3)): 1.0 mg and 1 mg | PR [2]: 11.6%

N#CCNC(=O)c1ccc(-c2ccnc(Nc3ccc(N4CCOCC4)cc3)n2)cc1 [Momelotinib, momelotinib]
patients who discontinued because of AEs ([1]; all 21 patients, n = 9): 42.9% | patients with AEs leading to dose interruptions or dose modifications [1]: 47.6% | maximum tolerated dose (MTD) of momelotinib ([1]; b.i.d., in combination with trametinib 1.0 mg q.d. (dose level M3)): 150 mg | patients who discontinued because of PD [3]: 47.6% | Cmax and AUCtau with b.i.d. dosing [4]: similar | dose proportionality of Cmax and AUCtau [4]: more than dose-proportional increases | maximum momelotinib plasma concentrations ([4]; discussion summary): approximately 300 ng/mL | maximum momelotinib plasma concentrations ([4]; equal to approximately 300 ng/mL): 0.72 µmol/L | Cmax [4, 5]: 136 ng/mL | Cmax [4, 6]: 572 ng/mL | Cmax [4, 7]: 318 ng/mL | Cmax [4, 8]: 290 ng/mL | Cmax [4, 9]: 359 ng/mL | Tmax [4, 5]: 1.9 h | Tmax [4, 6]: 2 h | Tmax [4, 7]: 0.9 h | Tmax [4, 8]: 1.1 h | half-life [4, 5]: 414 min | half-life [4, 6]: 522 min | half-life [4, 7]: 498 min | half-life [4, 8]: 366 min | AUCtau, mean (%CV) ([4]; day 15 of cycle 1, M1: momelotinib 100 mg q.d. with trametinib 1.0 mg q.d.): 774.3 (47.1) ng/mL/h | AUCtau, mean (%CV) ([4]; day 15 of cycle 1, M2A: momelotinib 200 mg q.d. with trametinib 1.0 mg q.d.): 3901.9 (48.2) ng/mL/h | AUCtau, mean (%CV) ([4]; day 15 of cycle 1, M2B: momelotinib 100 mg b.i.d. with trametinib 1.0 mg q.d.): 2568.3 (53.0) ng/mL/h | AUCtau, mean (%CV) ([4]; day 15 of cycle 1, M3: momelotinib 150 mg b.i.d. with trametinib 1.0 mg q.d.): 2214.1 (71.5) ng/mL/h | AUCtau, mean (%CV) ([4]; day 15 of cycle 1, TI: momelotinib 150 mg b.i.d. with trametinib 1.5 mg q.d.): 1871.1 (8.2) ng/mL/h | MTD of momelotinib as a single agent (myelofibrosis patients): 200 mg

N#CCNC(=O)c1ccc(-c2ccnc(Nc3ccc(N4CCOCC4=O)cc3)n2)cc1 [M-21]
Cmax and AUCtau with b.i.d. dosing [4]: similar | dose proportionality of Cmax and AUCtau [4]: more than dose-proportional increases | M-21/Momelotinib Ratio, AUCtau, mean (%CV) [4, 5]: 2.6 (44.6) | M-21/Momelotinib Ratio, Cmax, mean (%CV) [4, 5]: 2.2 (52.0) | M-21/Momelotinib Ratio, AUCtau, mean (%CV) [4, 6]: 1.7 (52.8) | M-21/Momelotinib Ratio, Cmax, mean (%CV) [4, 6]: 1.2 (47.2) | M-21/Momelotinib Ratio, Cmax, mean (%CV) [4, 7]: 1.7 (38.3) | M-21/Momelotinib Ratio, AUCtau, mean ([4]; plasma, day 15 of cycle 1, M2B: momelotinib 100 mg b.i.d. with trametinib 1.0 mg q.d., n = 1): 2.7^c | M-21/Momelotinib Ratio, AUCtau, mean (%CV) [4, 8]: 1.3 (40.3) | M-21/Momelotinib Ratio, Cmax, mean (%CV) [4, 8]: 1.3 (25.8) | M-21/Momelotinib Ratio, AUCtau, mean (%CV) [4, 9]: 1.4 (20.6) | M-21/Momelotinib Ratio, Cmax, mean (%CV) [4, 9]: 1.1 (13.7)
